ChEMBL document CHEMBL4130485, “Inhibitors of Yellow Fever Virus replication based on 1,3,5-triphenyl-4,5-dihydropyrazole scaffold: Design, synthesis and antiviral evaluation” (Eur J Med Chem, 2017)
pEC50: −log10 of the molar value.

Tests used:
Human orthopneumovirus = test: Antiviral activity against Human respiratory syncytial virus A2 ATCC VR 1540 infected in African green monkey Vero 76 cells assessed as protection against virus-induced cytopathic effect after 5 days by crystal violet staining-based plaque reduction assay; assay type: functional, organism-based; settings: ATCC VR 1540, Vero 76, 120 h
[1] = test system: Bovine viral diarrhea virus 1; test: Antiviral activity against Bovine viral diarrhea virus NADL ATCC VR 534 infected in bovine MDBK cells assessed as protection against virus-induced cytopathic effect after 3 to 4 days by MTT assay; assay type: functional, organism-based, Bovine viral diarrhea virus 1-NADL; settings: Bovine viral diarrhea virus isolates and strains, ATCC VR 534, MDBK
In short: (§1)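 BHK-21 cells (MDBK for BVDV) seeded at 5×10^4 (BHK) or 3×10^4 (MDBK) cells/well and grown overnight to confluence. Infected at m.o.i. 0.01 in maintenance MEM-Earle with 0.5% inactivated FBS. Serial compound dilutions added 2 h later (final 100, 20, 4, 0.8 µM; DMSO ≤0.1%). Viability read by MTT after 3–4 days at 37 °C. EC50 obtained by linear regression against untreated controls; mean of three determinations.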

Human alphaherpesvirus 1 = test: Antiviral activity against Human herpesvirus 1 KOS ATCC VR 1493 infected in African green monkey Vero 76 cells assessed as protection against virus-induced cytopathic effect after 3 days by crystal violet staining-based plaque reduction assay; assay type: functional, organism-based; settings: Human alphaherpesvirus 1, KOS, Vero 76, 72 h
[2] = Cytotoxicity against golden hamster BHK21 cells assessed as decrease in cell viability after 72 hrs by MTT assay; assay type: cell-based, Mesocricetus auratus, BHK-21
In short: (§2)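 Uninfected MDBK (6×10^5 cells/mL, 10% horse serum) or BHK (1×10^6 cells/mL, 10% FBS) cells in MEM-Earle with serial compound dilutions at 37 °C, 5% CO2, run in parallel with the antiviral assays. Viability read by MTT after 72 h. CC50 by linear regression; mean of three determinations.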

[3] = test system: Vesicular stomatitis Indiana virus; test: Antiviral activity against Vesicular stomatitis virus Indiana ATCC VR 158 infected in African green monkey Vero 76 cells assessed as protection against virus-induced cytopathic effect after 2 days by crystal violet staining-based plaque reduction assay; assay type: functional, organism-based; settings: ATCC VR 158, Vero 76, 48 h
Yellow fever virus [4] = test: Potency index, ratio of azauridine EC50 to compound EC50 for Yellow fever virus 17D vaccine (Stamaril Pasteur J07B01); assay type: functional
West Nile virus = test: Antiviral activity against West Nile virus clinical isolate infected in golden hamster BHK21 cells assessed as protection against virus-induced cytopathic effect after 3 to 4 days by MTT assay; assay type: functional, organism-based; settings: BHK-21; in short: as §1
[5] = Selectivity index, ratio of CC50 for bovine MDBK cells to EC50 for Bovine viral diarrhea virus NADL ATCC VR 534; assay type: toxicity; settings: cattle, read-out: Ratio CC50/EC50
In short: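 Selectivity index calculated as MDBK CC50 divided by BVDV EC50, both by MTT.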

Vaccinia virus = test: Antiviral activity against Vaccinia virus Lister ATCC VR 1549 infected in African green monkey Vero 76 cells assessed as protection against virus-induced cytopathic effect after 3 days by crystal violet staining-based plaque reduction assay; assay type: functional, organism-based; settings: Orthopoxvirus vaccinia, ATCC VR 1549, Vero 76, 72 h
Enterovirus C = test: Antiviral activity against Enterovirus C Sabin […] infected in African green monkey Vero 76 cells assessed as protection against virus-induced cytopathic effect after 2 days by crystal violet staining-based plaque reduction assay; assay type: functional, organism-based; settings: Vero 76, 48 h
[6] = Cytotoxicity against African green monkey Vero 76 cells assessed as decrease in cell viability after 48 to 96 hrs by MTT assay; assay type: cell-based; settings: chlorocebus sabaeus
In short: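 Vero 76 cells seeded at 5×10^5 cells/mL in D-MEM with 10% FBS and incubated with serial compound dilutions at 37 °C, 5% CO2. Viability read by MTT after 48–96 h. CC50 by linear regression versus untreated controls.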

[7] = Cytotoxicity against bovine MDBK cells assessed as decrease in cell viability after 72 hrs by MTT assay; assay type: cell-based, Bos taurus; settings: cattle; in short: as §2
Yellow fever virus [8] = test: Antiviral activity against Yellow fever virus 17D vaccine (Stamaril Pasteur J07B01) infected in golden hamster BHK21 cells assessed as protection against virus-induced cytopathic effect after 3 to 4 days by MTT assay; assay type: functional, organism-based; settings: BHK-21; in short: as §1
[9] = test system: Human immunodeficiency virus 1; test: Antiviral activity against HIV1 3B infected in human MT4 cells assessed as protection against virus-induced cytopathic effect after 4 days by MTT assay; assay type: functional, organism-based; settings: Human immunodeficiency virus 1, 3B, MT4, 96 h
In short: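 MT-4 cells (1×10^4/well) in RPMI with serial compound dilutions, infected with 100 CCID50 HIV-1 (m.o.i. 0.01). Viability read by MTT after 4 days at 37 °C. EC50 for 50% protection from cytopathicity obtained by linear regression versus untreated controls; mean of three determinations.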

[10] = Selectivity index, ratio of CC50 for golden hamster BHK21 cells to EC50 for Yellow fever virus 17D; assay type: toxicity; settings: read-out: Ratio CC50/EC50
In short: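 Selectivity index calculated as BHK-21 CC50 divided by YFV EC50, both from MTT assays.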

[11] = Cytotoxicity against human MT4 cells assessed as decrease in cell viability after 96 hrs by MTT assay; assay type: cell-based
In short: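 Exponentially growing MT-4 cells seeded at 1×10^5 cells/mL in RPMI-1640 with 10% FBS and incubated with serial compound dilutions at 37 °C, 5% CO2. Viability read by MTT after 96 h. CC50 by linear regression versus untreated controls.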

dengue virus type 2 = test: Antiviral activity against Dengue virus type 2 clinical isolate infected in golden hamster BHK21 cells assessed as protection against virus-induced cytopathic effect after 3 to 4 days by MTT assay; assay type: functional, organism-based; settings: BHK-21; in short: as §1
[12] = test system: Mammalian orthoreovirus 1; test: Antiviral activity against Reovirus 1 infected in golden hamster BHK21 cells assessed as protection against virus-induced cytopathic effect after 3 to 4 days by MTT assay; assay type: functional, organism-based; settings: Mammalian orthoreovirus 1, BHK-21; in short: as §1
[13] = Antiviral activity against Human enterovirus B Faulkner ATCC VR 185 infected in African green monkey Vero 76 cells assessed as protection against virus-induced cytopathic effect after 3 days by crystal violet staining-based plaque reduction assay; assay type: functional, cell-based; settings: Faulkner ATCC VR 185, Vero 76, 72 h
[14] = Cytotoxicity against African green monkey Vero 76 cells assessed as decrease in cell viability after 5 days by MTT assay; assay type: cell-based; settings: chlorocebus sabaeus
[15] = Selectivity index, ratio of CC50 for African green monkey Vero 76 cells to EC50 for Human coxsackievirus B5 Faulkner; assay type: toxicity; settings: read-out: Ratio CC50/EC50
In short: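 Selectivity index calculated as Vero 76 CC50 (MTT) divided by CVB-5 plaque-reduction EC50.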

Structure (SMILES) | pEC50 (Human orthopneumovirus) | pEC50 [1] | pEC50 (Human alphaherpesvirus 1) | CC50 at 72 h [2] | pEC50 [3] | Ratio EC50 (Yellow fever virus [4]) | pEC50 (West Nile virus) | selectivity ratio [5] | pEC50 (Vaccinia virus) | pEC50 (Enterovirus C) | CC50 [6] | CC50 at 72 h [7] | pEC50 (Yellow fever virus [8]) | pEC50 [9] | selectivity ratio [10] | CC50 at 96 h [11] | pEC50 (dengue virus type 2) | pEC50 [12] | pEC50 [13] | selectivity ratio [15] | also measured
NS(=O)(=O)c1ccc(N2N=C(c3ccc(OCc4ccccc4)cc3)CC2c2ccccc2Cl)cc1 (stereo not given) | < 4.04 | 5.12 | < 4.04 | 12 µM | < 4.04 | 10 | < 4.92 | 6.9 | < 4.04 | < 4.04 | 92 µM | 52 µM | 5.72 | < 4.59 | 6.3 | 26 µM | < 4.92 | < 4.92 | < 4.04 |  | 
Cc1cccc(C2CC(c3ccc(Oc4ccccc4)cc3)=NN2c2ccc(S(N)(=O)=O)cc2)c1 (stereo not given) | < 4.85 | < 5.22 | < 4.09 | 8 to 9 µM | < 4.09 | 10 | < 5.05 |  | < 4.09 | < 4.09 | 81 µM | 6 µM | 5.74 | < 4.46 | 5 | 35 µM | < 5.05 | < 5.10 | < 4.09 |  | CC50 at 120 h [14]: 14 µM
Cc1cccc(C2CC(c3ccc(OCc4ccccc4)cc3)=NN2c2ccc(S(N)(=O)=O)cc2)c1 (stereo not given) | < 4.00 | 4.90 | < 4.00 | 8 to 9 µM | < 4.00 | 10 | < 5.05 | 4.5 | < 4.00 | < 4.00 | 100 µM | 56 µM | 5.74 | < 4.36 | 5 | 44 µM | < 5.05 | < 5.10 | 5.10 | 12.5 | 
NS(=O)(=O)c1ccc(N2N=C(c3ccc(OCc4ccccc4)cc3)CC2c2ccc(Cl)cc2)cc1 (stereo not given) | < 4.09 | 5.35 | < 4.09 | 15 to 16 µM | < 4.09 | 10 | < 4.82 | 3.6 | < 4.09 | < 4.09 | 82 µM | 16 µM | 5.72 | < 4.15 | 7.9 | 70 µM | < 4.82 | < 4.80 | < 4.09 |  | 
NS(=O)(=O)c1ccc(N2N=C(c3ccc(OCc4ccccc4)cc3)CC2c2cccc(Cl)c2)cc1 (stereo not given) | < 4.07 | 5.26 | < 4.07 | 45 to 47 µM | < 4.07 | 10 | < 4.35 | 7.3 | < 4.07 | < 4.07 | 85 µM | 40 µM | 5.70 | 4.96 | 22.5 | 36 µM | < 4.35 | < 4.33 | < 4.07 |  | 
Cc1ccc(C2CC(c3ccc(OCc4ccccc4)cc3)=NN2c2ccc(S(N)(=O)=O)cc2)cc1 (stereo not given) | < 4.00 | 5.60 | < 4.00 | 32 to 36 µM | < 4.00 | 10 | < 4.44 | 32 | < 4.00 | < 4.00 | 100 µM | 80 µM | 5.74 | < 4.46 | 20 | 35 µM | < 4.44 | < 4.49 | 4.89 | 7.7 | 
NS(=O)(=O)c1ccc(N2N=C(c3ccc(Oc4ccccc4)cc3)CC2c2cccc(F)c2)cc1 (stereo not given) | < 4.55 | < 4.92 | < 4.55 | 10 to 11 µM | < 4.55 | 10 | < 5.00 |  | < 4.55 | < 4.55 | 28 µM | 12 µM | 5.74 | < 4.60 | 5.6 | 25 µM | < 5.00 | < 4.96 | 5.38 | 6.7 | 
NC(=O)c1ncn([C@@H]2O[C@H](CO)[C@@H](O)[C@H]2O)n1 [RIBAVIRIN] | 5.92 | 4.70 |  |  |  |  |  | 3 |  |  | > 100 µM | 62 µM |  |  |  |  |  |  |  |  | 
